Experimental data reported in ChEMBL document CHEMBL1275331, “Discovery of a novel 5-HT(3) antagonist/5-HT(1A) agonist 3-amino-5,6,7,8-tetrahydro-2-{4-[4-(quinolin-2-yl)piperazin-1-yl]butyl}quinazolin-4(3H)-one (TZB-30878) as an orally bioavailable agent for irritable bowel syndrome” (J Med Chem, 2010).

Experiments:
[1] = molecular target: T1, 5-hydroxytryptamine receptor 3A (Homo sapiens, UniProt P46098); assay: Displacement of [3H]BRL-43694 from human 5HT3 receptor expressed in HEK293 cells by liquid scintillation counting; assay type: cell-based
T1 sequence (P46098 whole entry): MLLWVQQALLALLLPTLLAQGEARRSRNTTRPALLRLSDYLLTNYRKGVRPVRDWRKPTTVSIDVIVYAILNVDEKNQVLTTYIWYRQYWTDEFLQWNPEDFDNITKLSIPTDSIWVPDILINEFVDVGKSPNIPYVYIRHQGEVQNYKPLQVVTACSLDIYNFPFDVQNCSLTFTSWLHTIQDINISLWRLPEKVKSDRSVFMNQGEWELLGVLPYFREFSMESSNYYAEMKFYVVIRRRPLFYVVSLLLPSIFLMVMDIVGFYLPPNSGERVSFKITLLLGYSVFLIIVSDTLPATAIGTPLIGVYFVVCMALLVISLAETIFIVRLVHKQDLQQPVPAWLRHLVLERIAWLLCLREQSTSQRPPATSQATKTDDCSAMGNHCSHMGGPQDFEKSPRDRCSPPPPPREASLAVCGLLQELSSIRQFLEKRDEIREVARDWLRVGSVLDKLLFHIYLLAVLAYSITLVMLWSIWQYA
Outline: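 HEK-293 membranes expressing human 5-HT3 were incubated with 0.5 nmol/L [3H]BRL-43694 (final) for 60 min at 25 °C. Buffer: 50 mM Tris-HCl, 5 mM MgCl2, 1 mM EDTA, pH 7.5. Compound came from 270 μmol/L DMSO stock, diluted in buffer. Filtration was through GF/B presoaked in 0.5% polyethyleneimine, with two cold Tris washes. Run in duplicate or triplicate; percent inhibition calculated.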

[2] = molecular target: T2, 5-hydroxytryptamine receptor 1A (Homo sapiens, UniProt P08908); assay: Displacement of [3H]8-OH-DPAT from human 5HT1A receptor expressed in CHO cells by liquid scintillation counting; assay type: cell-based
T2 sequence (P08908 whole entry): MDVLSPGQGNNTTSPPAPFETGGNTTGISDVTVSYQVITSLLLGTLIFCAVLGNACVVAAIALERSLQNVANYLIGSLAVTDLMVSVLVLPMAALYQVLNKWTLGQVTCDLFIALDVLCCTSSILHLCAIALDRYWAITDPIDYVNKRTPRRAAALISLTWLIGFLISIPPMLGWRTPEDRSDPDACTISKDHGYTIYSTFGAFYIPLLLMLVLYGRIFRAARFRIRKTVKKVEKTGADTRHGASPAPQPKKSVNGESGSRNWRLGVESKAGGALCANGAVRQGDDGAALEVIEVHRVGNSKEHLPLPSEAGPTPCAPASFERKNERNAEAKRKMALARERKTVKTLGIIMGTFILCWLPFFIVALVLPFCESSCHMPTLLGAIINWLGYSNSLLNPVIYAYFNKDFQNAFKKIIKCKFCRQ
Outline: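 CHO-cell membranes with human 5-HT1A were incubated with 0.25 nmol/L [3H]8-OH-DPAT (final) for 60 min at 27 °C. Buffer: 50 mM Tris-HCl, 10 mM MgSO4, 0.5 mM EDTA, 0.1% ascorbic acid, pH 7.4. Compound came from 270 μmol/L DMSO stock, diluted in buffer. Filtration was through GF/C presoaked in 0.3% polyethyleneimine, with two cold Tris washes. Run in duplicate or triplicate; percent inhibition of binding calculated.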

[3] = molecular target: T3, 5-hydroxytryptamine receptor 3A (Cavia porcellus) (UniProt O70212); assay: Inhibition of 5HT3 receptor-mediated contraction of guinea pig ileum at 1 umol/L after 20 mins relative to control; assay type: tissue-based
T3 sequence (whole entry): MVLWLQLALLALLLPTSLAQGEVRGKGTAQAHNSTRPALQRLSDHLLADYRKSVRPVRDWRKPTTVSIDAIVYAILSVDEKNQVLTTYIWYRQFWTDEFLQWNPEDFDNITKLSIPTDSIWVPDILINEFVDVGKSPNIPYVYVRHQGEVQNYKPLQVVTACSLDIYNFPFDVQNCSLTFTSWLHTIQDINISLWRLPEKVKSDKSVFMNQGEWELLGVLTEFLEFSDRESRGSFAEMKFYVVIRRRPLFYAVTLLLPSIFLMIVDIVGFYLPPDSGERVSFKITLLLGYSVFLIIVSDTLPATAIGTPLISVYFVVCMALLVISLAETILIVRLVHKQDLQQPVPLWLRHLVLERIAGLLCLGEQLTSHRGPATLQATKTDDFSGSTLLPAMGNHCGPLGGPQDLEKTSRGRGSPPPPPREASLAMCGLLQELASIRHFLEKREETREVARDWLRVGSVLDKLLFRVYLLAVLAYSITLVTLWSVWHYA
Outline: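 Ileum strips in Tyrode solution at 37 °C, gassed 5% CO2/95% O2, isotonic contractions under 1 g load. After at least 3 stable contractions to 10 μM 2-methyl-5-HT, tissue exposed to compound or DMSO vehicle for 20 min, then 10 μM 2-methyl-5-HT re-added; contraction expressed as % inhibition of control.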

Row | IC50 [1] | IC50 [2] | inhibition [3] | SMILES
1 | > 100 nM | 13.5 nM | – | Cc1cccc2nc(CCCCN3CCN(c4ccc5ccccc5n4)CC3)n(N)c(=O)c12
2 | > 100 nM | > 100 nM | – | Cc1sc2nc(SCCCN3CCN(c4nc5ccccc5nc4-c4ccccc4)CC3)n(N)c(=O)c2c1C
3 | 45.6 nM | < 10 nM | – | Cc1ccc2nc(CCCCN3CCN(c4ccc5ccccc5n4)CC3)n(N)c(=O)c2c1
4 | > 100 nM | < 10 nM | – | Nn1c(CCCCN2CCN(c3ccc4ccccc4n3)CC2)nc2ccc(Cl)cc2c1=O
5 | 97.9 nM | < 10 nM | – | CC1CCc2c(nc(CCCCN3CCN(c4ccc5ccccc5n4)CC3)n(N)c2=O)C1 (stereo not given)
6 | 86.6 nM | > 100 nM | – | Nn1c(CN2CCN(c3ccc4ccccc4n3)CC2)nc2c(c1=O)CCCC2
7 | 26.7 nM | < 10 nM | – | Cc1sc2nc(CCCCN3CCN(c4ccc5ccccc5n4)CC3)n(N)c(=O)c2c1C
8 | > 100 nM | 62.3 nM | – | Nn1c(CCCCN2CCN(c3nc4ccccc4c4c3CCC4)CC2)nc2c(c1=O)CCCC2
9 | 64.8 nM | < 1 nM | – | Nn1c(SCCCN2CCN(c3ccc4ccccc4n3)CC2)nc2ncccc2c1=O
10 | > 100 nM | 18 nM | – | Nn1c(CCCCN2CCN(c3ccc4ccccc4n3)CC2)nc2cc(Cl)ccc2c1=O
11 | 62.1 nM | < 1 nM | – | Nn1c(CCCCN2CCN(c3ccc4ccccc4n3)CC2)nc2c(c1=O)CCC2
12 | 44.2 nM | > 100 nM | – | O=c1[nH]c(SCCCN2CCN(c3ccc4ccccc4n3)CC2)nc2sc3c(c12)CCCC3
13 | 52.6 nM | 96.4 nM | – | Nn1c(CCCCN2CCN(c3nc4ccccc4cc3O)CC2)nc2c(c1=O)CCCC2
14 | > 100 nM | 55.4 nM | – | Cc1sc2nc(SCCCN3CCN(c4nc5ccccc5c5ccccc45)CC3)n(N)c(=O)c2c1C
15 | 48.4 nM | 36.4 nM | 41.9% | Cc1sc2nc(SCCCN3CCN(c4ccc5ccccc5n4)CC3)n(N)c(=O)c2c1C
16 | 83.1 nM | < 10 nM | – | Nn1c(CCCCN2CCN(c3ccc4ccccc4n3)CC2)nc2c(Cl)cccc2c1=O
17 | > 100 nM | 6.1 nM | – | Cc1sc2nc(SCCCN3CCN(c4ccc5c(n4)CCCC5)CC3)n(N)c(=O)c2c1C
18 | 69.9 nM | 24.4 nM | – | Nn1c(SCCCN2CCN(c3ccc4ccccc4n3)CC2)nc2ccccc2c1=O
19 | > 100 nM | < 10 nM | – | Nn1c(CCCCN2CCN(c3ccc4ccccc4n3)CC2)nc2cc(F)ccc2c1=O
20 | > 100 nM | > 100 nM | – | Cc1sc2nc(SCCCN3CCN(c4ccc5ccccc5n4)CC3)[nH]c(=O)c2c1C
21 | > 100 nM | 59.3 nM | – | Nn1c(CCCCN2CCN(c3ccc4cc(O)ccc4n3)CC2)nc2c(c1=O)CCCC2
22 | 50.5 nM | 4.3 nM | – | Cc1sc2nc(SCCCN3CCN(c4cc(C)c5ccccc5n4)CC3)n(N)c(=O)c2c1C
